Source: ChEMBL document CHEMBL4364301 (Eur J Med Chem, 2019)

Columns and labels:
Assay type in all cases: functional
LNCaP [1] = test: Antiproliferative activity against human LNCAP cells assessed as T/C value at 1 x 10^-2 uM incubated for 96 hrs by propidium iodide based 2D monolayer assay
In short: (§1)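 Cells were kept in RPMI 1640 with 25 mM HEPES, 10% FCS and gentamicin at 37 °C under 5% CO2, and plated at 4,000-20,000 cells/well. After 24 h recovery, compound in medium or medium alone (control wells) was added at 10 half-log concentrations from 0.0032 to 100 µM, in triplicate, with at most 0.3% DMSO. After 96 h, wells were PBS-washed, stained with 7 µg/ml PI and 0.1% Triton X-100, and fluorescence read at 530/620 nm. IC50 came from a 4-parameter fit, geometric mean.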

LNCaP [2] = test: Antiproliferative activity against human LNCAP cells assessed as T/C value at 3.2 x 10^-2 uM incubated for 96 hrs by propidium iodide based 2D monolayer assay; in short: as §1
LNCaP [3] = test: Antiproliferative activity against human LNCAP cells assessed as T/C value at 1 x 10^-1 uM incubated for 96 hrs by propidium iodide based 2D monolayer assay; in short: as §1
LNCaP [4] = test: Antiproliferative activity against human LNCAP cells assessed as T/C value at 3.2 x 10^-1 uM incubated for 96 hrs by propidium iodide based 2D monolayer assay; in short: as §1
LNCaP [5] = test: Antiproliferative activity against human LNCAP cells assessed as T/C value at 1 uM incubated for 96 hrs by propidium iodide based 2D monolayer assay; in short: as §1
LNCaP [6] = test: Antiproliferative activity against human LNCAP cells assessed as T/C value at 3.2 uM incubated for 96 hrs by propidium iodide based 2D monolayer assay; in short: as §1
LNCaP [7] = test: Antiproliferative activity against human LNCAP cells assessed as T/C value at 1 x 10^1 uM incubated for 96 hrs by propidium iodide based 2D monolayer assay; in short: as §1
LNCaP [8] = test: Antiproliferative activity against human LNCAP cells assessed as T/C value at 3.2 x 10^1 uM incubated for 96 hrs by propidium iodide based 2D monolayer assay; in short: as §1
LNCaP [9] = test: Antiproliferative activity against human LNCAP cells assessed as T/C value at 1 x 10^2 uM incubated for 96 hrs by propidium iodide based 2D monolayer assay; in short: as §1
CWR22R [10] = test: Antiproliferative activity against human 22Rv1 cells assessed as T/C value at 3.2 x 10^-3 uM incubated for 96 hrs by propidium iodide based 2D monolayer assay; in short: as §1
CWR22R [11] = test: Antiproliferative activity against human 22Rv1 cells assessed as T/C value at 1 x 10^-2 uM incubated for 96 hrs by propidium iodide based 2D monolayer assay; in short: as §1
CWR22R [12] = test: Antiproliferative activity against human 22Rv1 cells assessed as T/C value at 3.2 x 10^-2 uM incubated for 96 hrs by propidium iodide based 2D monolayer assay; in short: as §1
CWR22R [13] = test: Antiproliferative activity against human 22Rv1 cells assessed as T/C value at 1 x 10^-1 uM incubated for 96 hrs by propidium iodide based 2D monolayer assay; in short: as §1
CWR22R [14] = test: Antiproliferative activity against human 22Rv1 cells assessed as T/C value at 3.2 x 10^-1 uM incubated for 96 hrs by propidium iodide based 2D monolayer assay; in short: as §1
CWR22R [15] = test: Antiproliferative activity against human 22Rv1 cells assessed as T/C value at 1 uM incubated for 96 hrs by propidium iodide based 2D monolayer assay; in short: as §1
CWR22R [16] = test: Antiproliferative activity against human 22Rv1 cells assessed as T/C value at 3.2 uM incubated for 96 hrs by propidium iodide based 2D monolayer assay; in short: as §1
CWR22R [17] = test: Antiproliferative activity against human 22Rv1 cells assessed as T/C value at 3.2 x 10^1 uM incubated for 96 hrs by propidium iodide based 2D monolayer assay; in short: as §1
CWR22R [18] = test: Antiproliferative activity against human 22Rv1 cells assessed as T/C value at 1 x 10^2 uM incubated for 96 hrs by propidium iodide based 2D monolayer assay; in short: as §1
DU-145 [19] = test: Antiproliferative activity against human DU145 cells assessed as T/C value at 3.2 uM incubated for 96 hrs by propidium iodide based 2D monolayer assay; in short: as §1
DU-145 [20] = test: Antiproliferative activity against human DU145 cells assessed as T/C value at 3.2 x 10^1 uM incubated for 96 hrs by propidium iodide based 2D monolayer assay; in short: as §1
DU-145 [21] = test: Antiproliferative activity against human DU145 cells assessed as T/C value at 1 x 10^2 uM incubated for 96 hrs by propidium iodide based 2D monolayer assay; in short: as §1

CNC(=O)c1ccc(N2C(=S)N(c3ccc(C#N)c(C(F)(F)F)c3)C(=O)C2(C)C)cc1F [ENZALUTAMIDE]
T/C (LNCaP [1]): 92%
T/C (LNCaP [2]): 100%
T/C (LNCaP [3]): 89%
T/C (LNCaP [4]): 77%
T/C (LNCaP [5]): 65%
T/C (LNCaP [6]): 69%
T/C (LNCaP [7]): 57%
T/C (LNCaP [8]): 28%
T/C (LNCaP [9]): 6%
T/C (CWR22R [10]): 96%
T/C (CWR22R [11]): 98%
T/C (CWR22R [12]): 99%
T/C (CWR22R [13]): 93%
T/C (CWR22R [14]): 96%
T/C (CWR22R [15]): 93%
T/C (CWR22R [16]): 88%
T/C (CWR22R [17]): 57%
T/C (CWR22R [18]): 13%
T/C (DU-145 [19]): 120%
T/C (DU-145 [20]): 84%
T/C (DU-145 [21]): 19%
